Columns and labels:
RPMI-8226 [1] = assay: Cytotoxicity against human RPMI8226 cells after 72 hrs by MTT assay; assay type: functional, cell-based; settings: RPMI-8226, 72 h
In short: (§1)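 RPMI 8226, MCF-7, LMTK and primary mouse fibroblasts (PMF) were seeded at ~2000 cells per well and preincubated 24 h at 37 °C, 5% CO2, in IMDM or RPMI 1640. Compounds were then added and cells incubated a further 72 h. Viable cells were quantified by MTT colorimetric assay, and the concentration giving 50% growth inhibition (IC50) was derived. Values are mean ± SD of at least three independent experiments.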

MCF7 [2] = assay: Cytotoxicity against human MCF7 cells after 72 hrs by MTT assay; assay type: functional, cell-based; settings: MCF7, 72 h; in short: as §1
[3] = Cytotoxicity against mouse LMTK cells after 72 hrs by MTT assay; assay type: cell-based; settings: L-M(TK-); in short: as §1
[4] = Cytotoxicity against PMF after 72 hrs by MTT assay; set-up: species or system Mus musculus; in short: as §1
MCF7 [5] = assay: Ratio of compound IC50 to F-Cpd5 IC50 for human MCF7 cells; assay type: functional, cell-based
Salmonella typhimurium [6] = assay: Reduction of spontaneous mutagenesis in histidine-dependent Salmonella Typhimurium TA102 harboring histidine operon mutant assessed as concentration required to suppress 100% to 50% mutagenesis after 48 hrs by Ames test; assay type: functional, organism-based, Salmonella enterica subsp. enterica serovar Typhimurium; settings: Salmonella enterica, TA102, 48 h
In short: (§2)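 S. typhimurium TA102 Ames test without metabolic activation. Single colony grown 15 h at 37 °C with shaking in LB with ampicillin (50 µg/ml) and tetracycline (2 µg/ml). Overnight culture mixed with compound at varied concentrations, with or without 3 mM H2O2, in 0.6% top agar at 42 °C. Poured onto minimal 0.2% glucose plates, incubated 48 h at 37 °C, revertants counted. Untreated revertant count set as 100%. At least three independent experiments.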

Salmonella typhimurium [7] = assay: Reduction of spontaneous mutagenesis in histidine-dependent Salmonella Typhimurium TA102 harboring histidine operon mutant assessed as inhibition of H2O2-induced formation of mutants from 100% to 50% of revertants after 48 hrs by Ames test; assay type: functional, organism-based, Salmonella enterica subsp. enterica serovar Typhimurium; settings: Salmonella enterica, TA102, 48 h; in short: as §2
Salmonella typhimurium [8] = assay: Reduction of spontaneous mutagenesis in histidine-dependent Salmonella Typhimurium TA102 harboring histidine operon mutant assessed as inhibition of H2O2-induced formation of mutants from 150% to 100% of revertants after 48 hrs by Ames test; assay type: functional, organism-based, Salmonella enterica subsp. enterica serovar Typhimurium; settings: Salmonella enterica, TA102, 48 h; in short: as §2
MCF7 [9] = assay: Ratio of IC50 for human MCF7 cellss to IC50 for human RPMI8226 cells; assay type: functional
RPMI-8226 [10] = assay: Ratio of compound IC50 to F-Cpd5 IC50 for human RPMI8226 cells; assay type: functional, cell-based
[11] = Cytotoxicity against PMF at 25 ug/ml after 72 hrs by MTT assay; settings: mouse, PMF cells; read-out: INH
In short: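 Cells (~2000 per well) were preincubated 24 h at 37 °C, 5% CO2, in IMDM or RPMI 1640, then exposed to compound for 72 h with MTT read-out. Where cytotoxicity was low, percent growth inhibition at the highest concentration tested was recorded instead of an IC50. Values are mean ± SD of at least three independent experiments.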

[12] = Cytotoxicity against mouse LMTK cells at 30 uM after 72 hrs by MTT assay; assay type: cell-based
[13] = Cytotoxicity against PMF at 25 ug/ml after 72 hrs by MTT assay; settings: mouse

O=C1C(F)=C(N(CCO)CCO)C(=O)c2c(F)c(F)c(F)c(F)c21
IC50 (RPMI-8226 [1]): 5.1 µM | IC50 (MCF7 [2]): 7.5 µM | IC50 [3]: 52.7 µM | IC50 [4]: 34 µM | Ratio IC50 (MCF7 [5]): 13 | IC50 (Salmonella typhimurium [6]): 275 µM | IC50 (Salmonella typhimurium [7]): 45.3 µM | IC50 (Salmonella typhimurium [8]): 2.9 µM

O=C1C(F)=C(NCCO)C(=O)c2c(F)c(F)c(F)c(F)c21
IC50 (RPMI-8226 [1]): 1.2 µM | IC50 (MCF7 [2]): 5.8 µM | IC50 [3]: 11.7 µM | IC50 [4]: 3.3 µM | Ratio IC50 (MCF7 [5]): 13 | Ratio IC50 (MCF7 [9]): 4.8 | IC50 (Salmonella typhimurium [6]): 54 µM | IC50 (Salmonella typhimurium [7]): 44.9 µM | IC50 (Salmonella typhimurium [8]): 26 µM

CCN(CC)C1=C(F)C(=O)c2c(F)c(F)c(F)c(F)c2C1=O
Ratio IC50 (RPMI-8226 [10]): 2 | Ratio IC50 (MCF7 [5]): 2

CN(CCO)C1=C(F)C(=O)c2c(F)c(F)c(F)c(F)c2C1=O
IC50 (RPMI-8226 [1]): 5.6 µM | IC50 (MCF7 [2]): 2.4 µM | IC50 [3]: 44.5 µM | IC50 [4]: 24.9 µM | Ratio IC50 (MCF7 [5]): 13 | IC50 (Salmonella typhimurium [6]): 37.6 µM | IC50 (Salmonella typhimurium [7]): 30.2 µM | IC50 (Salmonella typhimurium [8]): 3.4 µM

CCNC1=C(F)C(=O)c2c(F)c(F)c(F)c(F)c2C1=O
Ratio IC50 (RPMI-8226 [10]): 2 | Ratio IC50 (MCF7 [5]): 2

CC(C)(C)NC1=C(F)C(=O)c2c(F)c(F)c(F)c(F)c2C1=O
Ratio IC50 (RPMI-8226 [10]): 2 | Ratio IC50 (MCF7 [5]): 2

O=C1C(F)=C(N2CCOCC2)C(=O)c2c(F)c(F)c(F)c(F)c21
IC50 (RPMI-8226 [1]): 6 µM | IC50 (MCF7 [2]): 5.7 µM | IC50 [3]: 30 µM | cytotoxicity at 72 h, 25 ug/ml [11]: 45% | Ratio IC50 (MCF7 [5]): 13 | Activity [12]: 50% | IC50 (Salmonella typhimurium [6]): 131 µM | IC50 (Salmonella typhimurium [7]): 169 µM | IC50 (Salmonella typhimurium [8]): 54 µM | activity at 25 ug/ml [13]: 45%

COC1=C(F)C(=O)c2c(F)c(F)c(F)c(F)c2C1=O
IC50 (RPMI-8226 [1]): 4 µM | IC50 (MCF7 [2]): 26.5 µM | IC50 [3]: 13.7 µM | IC50 [4]: 8.9 µM | IC50 (Salmonella typhimurium [6]): 39 µM | IC50 (Salmonella typhimurium [7]): 20 µM | IC50 (Salmonella typhimurium [8]): 2.8 µM

COC1=C(OC)C(=O)c2c(F)c(F)c(F)c(F)c2C1=O
IC50 (RPMI-8226 [1]): 0.96 µM | IC50 (MCF7 [2]): 6 µM | IC50 [3]: 8.6 µM | IC50 [4]: 18.9 µM | Ratio IC50 (MCF7 [5]): 13 | Ratio IC50 (MCF7 [9]): 6 | IC50 (Salmonella typhimurium [6]): 198 µM | IC50 (Salmonella typhimurium [7]): 53.8 µM | IC50 (Salmonella typhimurium [8]): 38.3 µM

O=C1C(F)=C(Nc2ccccc2)C(=O)c2c(F)c(F)c(F)c(F)c21
Ratio IC50 (RPMI-8226 [10]): 2 | Ratio IC50 (MCF7 [5]): 2

O=C1C=C(SCCO)C(=O)c2c(F)c(F)c(F)c(F)c21
IC50 (RPMI-8226 [1]): 2.9 µM | IC50 (MCF7 [2]): 12.8 µM | IC50 [3]: 25 µM | IC50 [4]: 30 µM | Ratio IC50 (RPMI-8226 [10]): 5.3 | IC50 (Salmonella typhimurium [6]): 26.1 µM | IC50 (Salmonella typhimurium [7]): 23.5 µM | IC50 (Salmonella typhimurium [8]): 12.7 µM

— ChEMBL document CHEMBL1641594, “Cytotoxicity of new polyfluorinated 1,4-naphtoquinones with diverse substituents in the quinone moiety” (Bioorg Med Chem, 2011)
